# Measurements from different studies.
# Compare with care: the assays were run in different laboratories.
# Target: Serine/threonine-protein kinase ULK1 (ULK1, Homo sapiens, UniProt O75385)
# One construct used (O75385 1-1050): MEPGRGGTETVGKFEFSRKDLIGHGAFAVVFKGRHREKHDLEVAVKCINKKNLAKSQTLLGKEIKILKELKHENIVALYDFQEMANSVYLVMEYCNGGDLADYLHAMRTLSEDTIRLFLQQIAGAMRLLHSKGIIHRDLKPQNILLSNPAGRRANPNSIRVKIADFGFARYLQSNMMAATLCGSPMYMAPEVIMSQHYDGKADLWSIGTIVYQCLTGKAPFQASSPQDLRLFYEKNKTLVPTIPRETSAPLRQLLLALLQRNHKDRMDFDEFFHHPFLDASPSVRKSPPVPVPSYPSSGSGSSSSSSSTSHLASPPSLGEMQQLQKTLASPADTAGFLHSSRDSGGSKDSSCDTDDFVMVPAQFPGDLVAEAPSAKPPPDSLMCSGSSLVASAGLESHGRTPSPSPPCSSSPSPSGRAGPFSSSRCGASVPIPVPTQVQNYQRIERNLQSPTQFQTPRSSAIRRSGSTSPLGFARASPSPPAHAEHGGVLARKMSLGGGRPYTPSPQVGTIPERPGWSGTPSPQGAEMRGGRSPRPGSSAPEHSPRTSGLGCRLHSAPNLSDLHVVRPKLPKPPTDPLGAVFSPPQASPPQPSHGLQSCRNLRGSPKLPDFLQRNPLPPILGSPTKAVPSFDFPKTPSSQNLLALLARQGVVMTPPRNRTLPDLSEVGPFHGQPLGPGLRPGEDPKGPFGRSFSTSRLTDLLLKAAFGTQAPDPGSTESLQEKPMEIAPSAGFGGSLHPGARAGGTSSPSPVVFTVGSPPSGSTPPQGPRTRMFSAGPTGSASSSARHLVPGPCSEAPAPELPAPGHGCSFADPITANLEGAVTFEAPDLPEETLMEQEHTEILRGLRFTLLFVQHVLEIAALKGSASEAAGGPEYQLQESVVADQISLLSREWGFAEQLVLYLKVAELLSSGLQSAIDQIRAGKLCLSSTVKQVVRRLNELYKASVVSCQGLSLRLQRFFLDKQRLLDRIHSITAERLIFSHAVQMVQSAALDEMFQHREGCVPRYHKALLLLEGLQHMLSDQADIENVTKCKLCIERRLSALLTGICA
SMILES,test,setting,quantity,result
C[C@]1(O)CCCN(c2nc(Nc3ccc(S(=O)(=O)N[C@H]4CC[C@H](CN5CCN(c6ccc(C7CCC(=O)NC7=O)cc6F)CC5)CC4)cc3F)ncc2C(F)(F)F)C1 (stereo partly drawn),"binding, competition with immobilised ligand",1 µM,remaining binding,49%
COc1ccc2[nH]c3c4[nH]c5ccc(OC)cc5c4c4c(c3c2c1)C(=O)NC4=O,binding,1 µM,remaining binding,100%
Cc1cc(S(=O)(=O)N[C@H]2CC[C@H](CN3CCN(c4ccc(C5CCC(=O)NC5=O)cc4F)CC3)CC2)ccc1Nc1ncc(C(F)(F)F)c(N2CCC[C@](C)(O)C2)n1 (stereo partly drawn),"binding, competition with immobilised ligand",1 µM,remaining binding,5.7%
C[C@H]1CC[C@H](n2c3cnccc3c3cnc(Nc4ccc5c(n4)CCN(C(=O)CO)C5)nc32)CC1,cell-free assay,1 µM,remaining signal,94%
C1=C/COCc2cc(ccc2OCCN2CCCC2)Nc2nccc(n2)-c2cccc(c2)COC/1,cell-free assay,0.1 µM,remaining signal,90%
C=CC(=O)N1CCC([C@@H]2CCNc3c(C(N)=O)c(-c4ccc(Oc5ccccc5)cc4)nn32)CC1,"enzyme activity, inhibitor",1 µM,inhibition,0%
COc1ccc2oc(-c3ccc4nc(N)oc4c3)c/c(=N\c3ccccc3NC(=O)CCN)c2c1,binding,1 µM,remaining binding,99%
CO[C@@H]1[C@H](N(C)C(=O)c2ccccc2)C[C@H]2O[C@]1(C)n1c3ccccc3c3c4c(c5c6ccccc6n2c5c31)C(=O)NC4,"enzyme activity, inhibitor",1 µM,inhibition,7%
CCCCC(=O)Nc1ccc(-c2ccc3ncn(CCC)c(=O)c3c2)cn1,"binding, competition with immobilised ligand",0.5 µM,remaining binding,94%
